Source: ChEMBL document CHEMBL3108694, “Development of novel dual binders as potent, selective, and orally bioavailable tankyrase inhibitors” (J Med Chem, 2013)
Values after ≈ are worked out from the molar mass of the structure shown.

Tests used:
[1] = Inhibition of TNKS in human SW480 cells assessed as accumulation of axin-2 into cytoplasmic foci after 24 hrs by Hoechst dye-based assay; settings: SW480, 24 h
[2] = Solubility in fasted state simulated intestinal fluid at pH 6.8; format: ADME
[3] = Half life in CD-1 mouse plasma at 1 uM by LC-MS/MS analysis; format: ADME, cell-free
Procedure, shortened: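 Lithium-heparinized CD-1 mouse plasma was spiked with 1 μM substrate and incubated at 37 °C for 3 h, sampling at 0, 0.167, 1, 2 and 3 h (n = 2). Samples underwent acetonitrile protein precipitation with tolbutamide as internal standard. Analysis was by reversed-phase UPLC-ESI-MS/MS in MRM mode.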

[4] = Intrinsic clearance in rat liver microsomes at 1 uM after 30 mins; format: ADME; settings: read-out: CLH
Procedure, shortened: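 Substrate depletion in rat liver microsomes: 0.25 mg protein/mL, 1 mM NADPH and 2 mM MgCl2 in 50 mM potassium phosphate, pH 7.4, prewarmed to 37 °C. Test compound was added to a final 1 μM, and parent loss was measured after 30 min at 37 °C.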

[5] = Inhibition of TNKS in human SW480 cells assessed as degradation of total pool of beta-catenin after 40 to 48 hrs; format: cell-based
Procedure, shortened: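 SW480 cells were seeded at 10 000/well in MEMα with 10% HI FBS, GlutaMAX, pyruvate and 10 mM HEPES. They were treated with a 10-point, 3-fold dilution series at 0.1% final DMSO for 40–48 h at 37 °C, then lysed. Total β-catenin was measured by MSD sandwich immunoassay (polyclonal capture, SULFO-TAG mAb detection).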

[6] = molecular target: T1, Poly [ADP-ribose] polymerase tankyrase-1 (Homo sapiens, UniProt O95271); test: Inhibition of 6x-His-tagged TNKS1 (unknown origin) after 60 mins
T1 sequence (O95271 whole entry): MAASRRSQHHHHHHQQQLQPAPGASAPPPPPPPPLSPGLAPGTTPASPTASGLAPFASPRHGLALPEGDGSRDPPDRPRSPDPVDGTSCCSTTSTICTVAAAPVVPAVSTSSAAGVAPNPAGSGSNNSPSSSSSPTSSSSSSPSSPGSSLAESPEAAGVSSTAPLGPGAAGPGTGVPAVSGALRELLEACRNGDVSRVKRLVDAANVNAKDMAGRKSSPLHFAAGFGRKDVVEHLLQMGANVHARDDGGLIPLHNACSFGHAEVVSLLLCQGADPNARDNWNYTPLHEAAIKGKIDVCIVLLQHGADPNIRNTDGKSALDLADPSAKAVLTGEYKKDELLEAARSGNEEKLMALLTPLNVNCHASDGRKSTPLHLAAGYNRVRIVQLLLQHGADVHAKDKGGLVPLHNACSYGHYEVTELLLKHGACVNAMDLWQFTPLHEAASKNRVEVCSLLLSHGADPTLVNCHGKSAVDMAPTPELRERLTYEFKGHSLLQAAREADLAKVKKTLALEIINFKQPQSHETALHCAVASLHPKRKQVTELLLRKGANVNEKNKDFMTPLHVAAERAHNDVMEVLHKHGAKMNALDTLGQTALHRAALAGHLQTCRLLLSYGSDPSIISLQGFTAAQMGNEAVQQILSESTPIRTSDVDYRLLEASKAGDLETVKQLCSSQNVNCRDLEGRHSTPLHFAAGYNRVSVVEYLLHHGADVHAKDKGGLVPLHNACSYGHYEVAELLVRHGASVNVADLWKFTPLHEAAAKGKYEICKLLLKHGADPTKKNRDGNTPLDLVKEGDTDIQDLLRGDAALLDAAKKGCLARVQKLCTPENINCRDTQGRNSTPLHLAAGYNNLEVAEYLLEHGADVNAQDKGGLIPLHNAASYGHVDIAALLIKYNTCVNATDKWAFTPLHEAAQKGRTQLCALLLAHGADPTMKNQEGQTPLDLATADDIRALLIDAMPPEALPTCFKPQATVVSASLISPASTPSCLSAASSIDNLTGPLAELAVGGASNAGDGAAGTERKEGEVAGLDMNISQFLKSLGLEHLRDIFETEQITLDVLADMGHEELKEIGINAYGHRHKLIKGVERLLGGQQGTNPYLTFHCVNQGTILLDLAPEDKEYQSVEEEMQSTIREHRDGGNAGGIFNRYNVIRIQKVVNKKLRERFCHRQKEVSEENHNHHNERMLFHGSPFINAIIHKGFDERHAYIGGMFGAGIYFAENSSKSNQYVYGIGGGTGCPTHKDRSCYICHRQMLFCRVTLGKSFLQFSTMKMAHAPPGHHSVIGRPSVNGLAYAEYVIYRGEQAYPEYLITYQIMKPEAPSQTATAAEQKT

[7] = Tmax in CD-1 mouse at 30 mg/kg, po; format: ADME, organism-based; parameters: dose 30 mg/kg, route oral; settings: in vivo
Procedure, shortened: (§1)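 Male CD-1 mice given a single oral dose of 30 mg/kg. Vehicle was 10% Pluronic F68, 30% HPBCD and 60% water, pH adjusted to 10.0 with NaOH for most compounds or to 2.5 with methanesulfonic acid for one. Mean plasma PK parameters were reported.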

[8] = AUC (0 to infinity) in CD-1 mouse at 30 mg/kg, po; format: ADME, organism-based; parameters: time infinity, dose 30 mg/kg, route oral; settings: plasma; procedure, shortened: as §1
[9] = Cmax in CD-1 mouse at 30 mg/kg, po; format: ADME, organism-based; parameters: dose 30 mg/kg, route oral; settings: in vivo; procedure, shortened: as §1
[10] = Half life in rat at 0.5 mg/kg, iv; format: ADME, organism-based; parameters: dose 0.5 mg/kg, route intravenous; settings: in vivo
Procedure, shortened: (§2)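 Male rats received a single intravenous dose of 0.5 mg/kg. Mean clearance, steady-state volume of distribution and half-life were reported.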

[11] = Volume of distribution at steady state in rat at 0.5 mg/kg, iv; format: ADME, organism-based; parameters: dose 0.5 mg/kg, route intravenous; settings: in vivo, read-out: Vdss; procedure, shortened: as §2
[12] = Inhibition of TNKS in human DLD1 cells expressing APC mutant assessed as inhibition of super-Topflash reporter gene transcription after 40 to 48 hrs by dual-glo luciferase reporter gene assay; format: cell-based; settings: DLD-1
Procedure, shortened: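 DLD-1 cells carried an 8× TCF-driven firefly luciferase and an EF1a-driven Renilla luciferase, and were seeded at 10 000/well in RPMI with 10% FBS without antibiotics. A 10-point, 3-fold dilution series starting at 10 μM was applied for 40–48 h at 37 °C. Firefly and Renilla activities were read with Dual-Glo reagents.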

[13] = Clearance in rat at 0.5 mg/kg, iv; format: ADME, organism-based; parameters: dose 0.5 mg/kg, route intravenous; settings: in vivo; procedure, shortened: as §2
[14] = Fraction unbound in mouse plasma at 5 uM after 5 hrs by equilibrium dialysis method; format: ADME, cell-free
Procedure, shortened: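 Mouse plasma was spiked to a final 5 μM and equilibrium-dialyzed against plasma water (ultrafiltrate) for 5 h at 37 °C in a CO2 incubator, using a rapid equilibrium dialysis device. Fraction unbound was determined in duplicate.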

| SMILES | half-life at 1 µM [3] [min] | microsomal CLint at 1 µM [4] [µL/min/mg] | IC50 [5] [nM] | IC50 [6] [nM] | other results |
| --- | --- | --- | --- | --- | --- |
| O=C(CCc1nc2ccccc2c(=O)[nH]1)N[C@H]1CC[C@H](c2nnc(-c3ccccc3)o2)CC1 | > 500 | < 14 | 80 | – | EC50 [1]: 640 nM; solubility [2]: 16.2 µg/mL (≈ 36.5 µM) |
| O=C(N[C@H]1CC[C@H](c2nnc(-c3ccccc3)o2)CC1)[C@@H]1CCCN(Cc2nc3ccccc3c(=O)[nH]2)C1 | – | 206 | 1170 | – | solubility [2]: 43 µg/mL (≈ 83.9 µM) |
| O=C(CCSc1nc2ccccc2c(=O)[nH]1)N[C@H]1CC[C@H](Oc2cccc(Cl)c2)CC1 | – | – | 120 | – | – |
| O=C(CCCc1nc2ccccc2c(=O)[nH]1)N[C@H]1CC[C@H](c2nnc(-c3ccccc3)o2)CC1 | – | 20 | 17 | – | solubility [2]: 11 µg/mL (≈ 24 µM) |
| O=C(CCc1nc2ccccc2c(=O)[nH]1)Nc1ccc(-c2c[nH]c(-c3ccccc3)n2)cc1 | 53 | – | > 10000 | 640 | – |
| O=C(CCSc1nc2ccccc2c(=O)[nH]1)N[C@H]1CC[C@H](Oc2ccncc2)CC1 | – | – | 6.9 | – | Tmax [7]: 40.2 min; AUC(0-inf) [8]: 11.5 µM·h; Cmax [9]: 7 µM; half-life [10]: 42 min; Vd [11]: 0.4 L/kg; IC50 [12]: 0.7 nM; EC50 [1]: 6.8 nM; clearance [13]: 11 mL/min/kg; fraction unbound at 5 h, 5 µM [14]: 0.032 |
| COc1ccccc1N(C)C(=O)c1ccc(NC(=O)CCc2nc3ccccc3c(=O)[nH]2)cc1 | 38 | – | 5680 | 400 | – |
| Cc1ccnc2c(NC(=O)c3ccc(N4C(=O)[C@@H]5[C@H](C4=O)[C@@H]4C=C[C@H]5C4)cc3)cccc12 | – | – | – | 160 | – |
| O=C(C[C@H]1CCCN1Cc1nc2ccccc2c(=O)[nH]1)N[C@H]1CC[C@H](c2nnc(-c3ccccc3)o2)CC1 | – | > 399 | 500 | – | solubility [2]: 42 µg/mL (≈ 81.9 µM) |
| Cn1c(-c2ccc(NC(=O)CCc3nc4ccccc4c(=O)[nH]3)cc2)nc2ccccc21 | > 500 | – | > 10000 | 1090 | – |
| O=C(CCc1nc2ccccc2c(=O)[nH]1)Nc1ccc(-c2nc(-c3ccccc3)c[nH]2)cc1 | – | – | – | > 46000 | – |
| O=C(CCc1nc2c(c(=O)[nH]1)CCCN2)N[C@H]1CC[C@H](c2nnc(-c3ccccc3)o2)CC1 | – | < 14 | 1020 | – | – |
| O=C(CCc1nc2ccccc2c(=O)[nH]1)Nc1ccc(-c2nc(-c3ccccc3)no2)cc1 | – | – | – | > 46000 | – |
| COc1ccccc1NC(=O)[C@H]1CC[C@@H](NC(=O)CCc2nc3ccccc3c(=O)[nH]2)CC1 | > 1000 | – | – | 7460 | – |
| O=C(CCSc1nc2ccccc2c(=O)[nH]1)N[C@H]1CC[C@H](Oc2ccc(F)cc2)CC1 | – | – | 16.7 | – | – |
| O=C(CCSc1nc2ccccc2c(=O)[nH]1)N[C@H]1CC[C@H](Oc2ccccn2)CC1 | – | – | 15.4 | – | – |
